Measurements from ChEMBL document CHEMBL4513216, “Probing the Open Global Health Chemical Diversity Library for Multistage-Active Starting Points for Next-Generation Antimalarials” (ACS Infect Dis, 2020).

Experiment: Toxicity liver stage against HepG2, at 10uM
Assay type: cell-based
Parameters: test concentration 10 uM, cell line HepG2-A16-CD81EGFP
Conditions: human, HepG2-A16-CD81EGFP cells; read-out: INHIBITION
Procedure, shortened: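 Uninfected HepG2-A16-CD81EGFP cells, 3 × 10^3 per well, 1536-well, plated on prespotted compound at 10 μM final, parasite-free screening media added to match infected plates; puromycin 10 μM positive, DMSO 0.5% negative; run in parallel with 48 h PbLuc assay at 37 °C, 5% CO2; viability by CellTiter-Glo luminescence, normalized to controls.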

Compound | cytotoxicity at 10 µM
Cn1nc(COc2cccnc2)c2c1CCN(c1ncccn1)C2 | -105%
COCCC(=O)N1CCC2(COCc3cnc(N(C)C)nc32)C1 (stereo not given) | -64.8%
c1coc(CN2CCO[C@@]3(CCC[C@@H]3COCc3nccs3)C2)c1 | -73.5%
Cn1cc(CN2CCC3(CCCN3S(C)(=O)=O)CC2)cn1 | 1.59%
Cc1ccsc1C(=O)N1Cc2ccccc2C2(CCN(C)CC2)C1 | 2.6%
Cn1ncc2c(NC3CN4CCC3CC4)nc(-c3ccncc3)nc21 (stereo not given) | 41.1%
CCCc1cc(CNc2cc(CCC)nc3ccnn23)on1 | -6.75%
Cc1nc2cc(CNC(=O)C3CC(=O)N(C4CCCC4)C3)ccc2n1C (stereo not given) | -2.37%
CCC(CO)N(Cc1cccc(-n2cccn2)c1)Cc1cccs1 (stereo not given) | 7.63%
CCC1(CO)CCCN(C(=O)c2ccc(N3CCN(C)CC3)cc2)C1 (stereo not given) | -4.71%
Cc1nc(CN2CCC3(CCCO3)CC2)c2ccccn12 | 2.07%
Cc1cc(N2CCC(CO)(CC3CCCCO3)CC2)nc2ccccc12 (stereo not given) | 5.51%
CCOc1ccnc(NCc2nc(C)cc(C(F)(F)F)n2)n1 | -10.1%
Cc1ccccc1SC1CCN(C(=O)CCCS(N)(=O)=O)CC1 | -7.76%
CC(=O)Nn1c(C)cc(CN2CCC(C(=O)N3CCCC3)CC2)c1C | 1.57%
Cc1nc[nH]c1-c1nccn1-c1cccc(CN2CCCC2)c1 | 4.36%
OCc1ccc(-c2c(-c3ccccc3)ncn2CCN2CCOCC2)o1 | -18.9%
CCCN1CCC(CC(=O)N[C@H](C(=O)O)c2cccc(F)c2F)CC1 | 3.78%
CCc1cc(NCc2cc3n(n2)CCCN(S(C)(=O)=O)C3)nc(C)n1 | -1.52%
CN1CCC(N(CCc2ccccc2)C(=O)c2ccc(C#N)cc2)CC1 | -2.37%
CN1CCCN(C(=O)c2cc(CN(C)CCc3ccccc3)on2)CC1 | -15.3%
O=C(Nc1ccc(-n2cccn2)cc1)N1CCOCC(O)C1 (stereo not given) | -46.8%
Cc1cc(CN[C@@H](Cc2ccccc2)C(N)=O)c(C)s1 | -0.527%
COc1cccc(-c2cccc(N3CCC(N[C@@H]4CCOC4)CC3)c2)c1 | -12.7%
Cc1nc2ccccc2nc1NCc1nnc2n1CCC2 | -1.8%
COc1ccc(OCc2nc(C(=O)N3CCCNC(=O)C3)co2)cc1 | -45.1%
O=C(O)Cc1cccc(-n2ccnc2-c2ccc(Cl)s2)c1 | 0.185%
CC(C)CN1CC2(CCN(C(=O)C3CNC(=O)N3)CC2)CC1=O (stereo not given) | 2.18%

Compound | cytotoxicity at 10 µM
Cc1ccc(NC2(C(=O)NCCCN)CCCC2)cc1 | 1.58%
CC(C)c1nnsc1CNC(=O)C1CCCN(C(=O)N(C)C)C1 (stereo not given) | -7.73%
CCN1CCCC1CN(Cc1ccoc1)CC1CCN(CCOC)CC1 (stereo not given) | -2.64%
Cc1nn(C)c2nc(N(CCN(C)C)C3CCCC3)sc12 | -1.93%
CN1CC2(CCN(Cc3ncc[nH]3)CC2)CC1=O | -1.52%
Cc1csc2c(N3CCC(NCCc4ccnn4C)CC3)ncnc12 | 0.429%
O=C1CCCCN1CCc1nc(-c2cccnn2)no1 | -5.67%
O=C1CCCCN1CCC(=O)N1CCCCC1c1ccc(F)cc1 (stereo not given) | -41.7%
CCc1nnc(CN(C)c2nc(C(C)C)nc3c2cnn3C)o1 | -9.52%
COC[C@@]12CC[C@@H](N3CCOCC3)C[C@H]1CCN(c1ncccn1)C2 | -11.9%
CC(C)c1cc(CN2CCC(CC(=O)O)CC2)no1 | -2.53%
O=C(COc1cccc(F)c1)N1C[C@@H](O)[C@H](N2CCCC2)C1 | -4.22%
CCc1cc(C(=O)N2CCCC2c2nc(C)c(F)c(O)n2)on1 (stereo not given) | 0.626%
Cc1[nH]ncc1C(=O)N1CCCN(Cc2nccn2C(C)C)CC1 | -6.33%
Cn1ccnc1CN1CCN(c2ccc(C#N)cc2F)CC1 | -2.06%
Cc1cc(C)n(-c2ccc(CNCc3ccc(OC(C)C)cc3)cn2)n1 | -6.95%
Cn1nc(COc2cccnc2)c2c1CCN(c1cnccn1)C2 | 1.34%
Cc1noc([C@@H]2CCO[C@@H]3CCN(Cc4ccc(C)s4)C[C@@H]32)n1 | -77.6%
CNC(=O)CN1CCOCC2(CCCN(Cc3ccc(F)cc3)C2)C1 (stereo not given) | 6.88%
c1cnn(CCCO[C@@H]2CC[C@H]3[C@H]2OCCN3CC2CC2)c1 | 5.93%
COc1ncc(C2(O)CCN(Cc3c(F)cccc3F)CC2)c(OC)n1 | 5.29%
Cc1ncnc2c1CCN(CC(=O)N(C)C)CC2 | -101%
O=C(c1cnccn1)N1CCC2(CC1)CCN(Cc1ccccn1)C2=O | 0.108%
CS(=O)(=O)N1Cc2cnn(CC3CC3)c2C(COCC2CC2)C1 (stereo not given) | 9.43%
Cn1ccnc1CN1CCC2(CC(=O)N(c3ccsc3)C2)C1 (stereo not given) | -82.7%
CN(C)CC(=O)N1C[C@H]2CCC[C@@]2(COc2ccccn2)C1 | 3.88%
CCN1CCO[C@]2(CCC[C@H]2COCc2csc(C)n2)C1 | 0.153%
